Laboratory results: ChEMBL document CHEMBL1287779, “Indium(III) chloride catalyzed three-component coupling reaction: a novel synthesis of 2-substituted aryl(indolyl)kojic acid derivatives as potent antifungal and antibacterial agents” (2010)
Values after ≈ are worked out from the molar mass of the structure shown.

Assays:
Format in all cases: functional
Saccharomyces cerevisiae [1] = test: Antifungal activity against Saccharomyces cerevisiae MTCC 36 assessed as zone of inhibition at 100 ug by agar well diffusion method; conditions: read-out: IZ
Procedure, shortened: (§1)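 Agar well diffusion on potato dextrose agar. Plates were spread with 0.5 mL of a week-old culture of the test organism, and 6 mm wells were cut with a cork borer. Compounds were dissolved in DMSO at different concentrations and added to the wells, with controls included. Plates were held at 27 °C for 48 h, and inhibition zone diameters were read in mm. Three to four replicates per treatment.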

Aspergillus niger [2] = test: Antifungal activity against Aspergillus niger MTCC 282 assessed as zone of inhibition at 150 ug by agar well diffusion method; conditions: read-out: IZ; procedure, shortened: as §1
Klebsiella pneumoniae = test: Antibacterial activity against Klebsiella pneumoniae MTCC 618 by broth dilution method
Procedure, shortened: (§2)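 MIC determined by broth dilution following NCCL standards. Penicillin and streptomycin were tested in parallel under identical conditions.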

Aspergillus niger [3] = test: Antifungal activity against Aspergillus niger MTCC 282 assessed as zone of inhibition at 100 ug by agar well diffusion method; conditions: read-out: IZ; procedure, shortened: as §1
Rhizopus arrhizus [4] = test: Antifungal activity against Rhizopus oryzae MTCC 262 assessed as zone of inhibition at 100 ug by agar well diffusion method; conditions: read-out: IZ; procedure, shortened: as §1
Diutina rugosa [5] = test: Antifungal activity against Candida rugosa NCIM 3462 assessed as zone of inhibition at 150 ug by agar well diffusion method; conditions: read-out: IZ; procedure, shortened: as §1
Staphylococcus aureus = test: Antibacterial activity against Staphylococcus aureus MTCC 96 by broth dilution method; procedure, shortened: as §2
[6] = tested on: Staphylococcus epidermidis; test: Antibacterial activity against Staphylococcus epidermidis MTCC 2639 by broth dilution method; procedure, shortened: as §2
Escherichia coli = test: Antibacterial activity against Escherichia coli MTCC 443 by broth dilution method; procedure, shortened: as §2
Diutina rugosa [7] = test: Antifungal activity against Candida rugosa NCIM 3462 assessed as zone of inhibition at 100 ug by agar well diffusion method; conditions: read-out: IZ; procedure, shortened: as §1
Bacillus subtilis = test: Antibacterial activity against Bacillus subtilis MTCC 441 by broth dilution method; procedure, shortened: as §2
Pseudomonas aeruginosa = test: Antibacterial activity against Pseudomonas aeruginosa MTCC 741 by broth dilution method; procedure, shortened: as §2
Candida albicans [8] = test: Antifungal activity against Candida albicans MTCC 227 assessed as zone of inhibition at 150 ug by agar well diffusion method; conditions: read-out: IZ; procedure, shortened: as §1
Rhizopus arrhizus [9] = test: Antifungal activity against Rhizopus oryzae MTCC 262 assessed as zone of inhibition at 150 ug by agar well diffusion method; conditions: read-out: IZ; procedure, shortened: as §1
Saccharomyces cerevisiae [10] = test: Antifungal activity against Saccharomyces cerevisiae MTCC 36 assessed as zone of inhibition at 150 ug by agar well diffusion method; conditions: read-out: IZ; procedure, shortened: as §1
Candida albicans [11] = test: Antifungal activity against Candida albicans MTCC 227 assessed as zone of inhibition at 100 ug by agar well diffusion method; conditions: read-out: IZ; procedure, shortened: as §1

| SMILES | MIC (Klebsiella pneumoniae) [µg/mL] | MIC (Staphylococcus aureus) [µg/mL] | MIC [6] [µg/mL] | MIC (Escherichia coli) [µg/mL] | MIC (Bacillus subtilis) [µg/mL] | MIC (Pseudomonas aeruginosa) [µg/mL] | zone of inhibition at 100 µg/disc (Saccharomyces cerevisiae [1]) [mm] | zone of inhibition at 150 µg/disc (Aspergillus niger [2]) [mm] | zone of inhibition at 100 µg/disc (Aspergillus niger [3]) [mm] | zone of inhibition at 100 µg/disc (Rhizopus arrhizus [4]) [mm] | zone of inhibition at 150 µg/disc (Diutina rugosa [5]) [mm] | zone of inhibition at 100 µg/disc (Diutina rugosa [7]) [mm] | zone of inhibition at 150 µg/disc (Candida albicans [8]) [mm] | zone of inhibition at 150 µg/disc (Rhizopus arrhizus [9]) [mm] | zone of inhibition at 150 µg/disc (Saccharomyces cerevisiae [10]) [mm] | zone of inhibition at 100 µg/disc (Candida albicans [11]) [mm] |
| --- | --- | --- | --- | --- | --- | --- | --- | --- | --- | --- | --- | --- | --- | --- | --- | --- |
| O=c1cc(CO)oc(C(c2cccc(Oc3ccccc3)c2)c2c[nH]c3ccccc23)c1O (stereo not given) | 75 (≈ 171 µM) | 37.5 (≈ 85.3 µM) | 18.8 (≈ 42.7 µM) | 75 (≈ 171 µM) | 150 (≈ 341 µM) | 75 (≈ 171 µM) | 14 | 16 | 11 | 7 | 18 | 13 | 19 | 10 | 19 | 14 |
| COc1ccc(C(c2oc(CO)cc(=O)c2O)c2c(C)[nH]c3ccccc23)cc1 (stereo not given) | 150 (≈ 383 µM) | 150 (≈ 383 µM) | 150 (≈ 383 µM) | 150 (≈ 383 µM) | 150 (≈ 383 µM) | 150 (≈ 383 µM) | 0 | 0 | 0 | 0 | 0 | 0 | 0 | 0 | 0 | 0 |
| O=c1cc(CO)oc(C(c2ccccc2O)c2c(-c3ccccc3)[nH]c3ccccc23)c1O (stereo not given) | 75 (≈ 171 µM) | 4.68 (≈ 10.6 µM) | 150 (≈ 341 µM) | 37.5 (≈ 85.3 µM) | 150 (≈ 341 µM) | 18.8 (≈ 42.7 µM) | 12 | 0 | 0 | 0 | 0 | 0 | 14 | 0 | 16 | 10 |
| COc1ccc(C(c2oc(CO)cc(=O)c2O)c2c[nH]c3ccc(Cl)cc23)cc1 (stereo not given) | 18.8 (≈ 45.5 µM) | 2.34 (≈ 5.68 µM) | 150 (≈ 364 µM) | 4.68 (≈ 11.4 µM) | 150 (≈ 364 µM) | 4.68 (≈ 11.4 µM) | 16 | 20 | 14 | 0 | 0 | 0 | 16 | 0 | 21 | 11 |
| COc1ccc(C(c2oc(CO)cc(=O)c2O)c2c(-c3ccccc3)[nH]c3ccccc23)cc1 (stereo not given) | 150 (≈ 331 µM) | 37.5 (≈ 82.7 µM) | 150 (≈ 331 µM) | 75 (≈ 165 µM) | 150 (≈ 331 µM) | 75 (≈ 165 µM) | 9 | 14 | 10 | 0 | 14 | 10 | 12 | 0 | 14 | 9 |
| CN[C@@H]1[C@H](O[C@H]2[C@H](O[C@H]3[C@H](O)[C@@H](O)[C@H](N=C(N)N)[C@@H](O)[C@@H]3N=C(N)N)O[C@@H](C)[C@]2(O)C=O)O[C@@H](CO)[C@H](O)[C@H]1O [STREPTOMYCIN] | 3.12 (≈ 5.37 µM) | 6.25 (≈ 10.7 µM) | 3.12 (≈ 5.37 µM) | 6.25 (≈ 10.7 µM) | 6.25 (≈ 10.7 µM) | 1.56 (≈ 2.69 µM) | – | – | – | – | – | – | – | – | – | – |
| C[C@@H]1[C@H](O)[C@@H](C)/C=C/C=C/C=C/C=C/C=C/C=C/C=C/[C@H](O[C@@H]2O[C@H](C)[C@@H](O)[C@H](N)[C@@H]2O)C[C@@H]2O[C@](O)(C[C@@H](O)C[C@@H](O)[C@H](O)CC[C@@H](O)C[C@@H](O)CC(=O)O[C@H]1C)C[C@H](O)[C@H]2C(=O)O [AMPHOTERICIN B] | – | – | – | – | – | – | 22 | – | 25 | 24 | – | 22 | – | – | – | 23.5 |
| CCC(c1oc(CO)cc(=O)c1O)c1c(-c2ccccc2)[nH]c2ccccc12 (stereo not given) | 75 (≈ 200 µM) | 9.38 (≈ 25 µM) | 18.8 (≈ 49.9 µM) | 9.38 (≈ 25 µM) | 18.8 (≈ 49.9 µM) | 37.5 (≈ 99.9 µM) | 14 | 0 | 0 | 0 | 0 | 0 | 0 | 0 | 20 | 0 |
| O=c1cc(CO)oc(C(c2ccccc2)c2c[nH]c3ccccc23)c1O (stereo not given) | 75 (≈ 216 µM) | 150 (≈ 432 µM) | 150 (≈ 432 µM) | 150 (≈ 432 µM) | 150 (≈ 432 µM) | 150 (≈ 432 µM) | 0 | 14 | 10 | 0 | 9 | 6 | 0 | 0 | 0 | 0 |

More lines, in order of falling MIC (Klebsiella pneumoniae), values ahead:

| MIC (Klebsiella pneumoniae) [µg/mL] | MIC (Staphylococcus aureus) [µg/mL] | MIC [6] [µg/mL] | MIC (Escherichia coli) [µg/mL] | MIC (Bacillus subtilis) [µg/mL] | MIC (Pseudomonas aeruginosa) [µg/mL] | SMILES | zone of inhibition at 100 µg/disc (Saccharomyces cerevisiae [1]) [mm] | zone of inhibition at 150 µg/disc (Aspergillus niger [2]) [mm] | zone of inhibition at 100 µg/disc (Aspergillus niger [3]) [mm] | zone of inhibition at 100 µg/disc (Rhizopus arrhizus [4]) [mm] | zone of inhibition at 150 µg/disc (Diutina rugosa [5]) [mm] | zone of inhibition at 100 µg/disc (Diutina rugosa [7]) [mm] | zone of inhibition at 150 µg/disc (Candida albicans [8]) [mm] | zone of inhibition at 150 µg/disc (Rhizopus arrhizus [9]) [mm] | zone of inhibition at 150 µg/disc (Saccharomyces cerevisiae [10]) [mm] | zone of inhibition at 100 µg/disc (Candida albicans [11]) [mm] |
| --- | --- | --- | --- | --- | --- | --- | --- | --- | --- | --- | --- | --- | --- | --- | --- | --- |
| 150 (≈ 368 µM) | 150 (≈ 368 µM) | 150 (≈ 368 µM) | 150 (≈ 368 µM) | 150 (≈ 368 µM) | 150 (≈ 368 µM) | COc1cc(C(c2oc(CO)cc(=O)c2O)c2c(C)[nH]c3ccccc23)ccc1O (stereo not given) | 0 | 0 | 0 | 0 | 0 | 0 | 0 | 0 | 0 | 0 |
| 150 (≈ 365 µM) | 150 (≈ 365 µM) | 150 (≈ 365 µM) | 150 (≈ 365 µM) | 150 (≈ 365 µM) | 150 (≈ 365 µM) | Cc1[nH]c2ccccc2c1C(c1ccc2ccccc2c1)c1oc(CO)cc(=O)c1O (stereo not given) | 0 | 0 | 0 | 0 | 0 | 0 | 0 | 0 | 0 | 0 |
| 75 (≈ 199 µM) | 37.5 (≈ 99.4 µM) | 18.8 (≈ 49.7 µM) | 150 (≈ 397 µM) | 150 (≈ 397 µM) | 75 (≈ 199 µM) | COc1ccc(C(c2oc(CO)cc(=O)c2O)c2c[nH]c3ccccc23)cc1 (stereo not given) | 0 | 0 | 0 | 0 | 9 | 6 | 0 | 0 | 0 | 0 |
| 75 (≈ 165 µM) | 18.8 (≈ 41.3 µM) | 150 (≈ 331 µM) | 75 (≈ 165 µM) | 150 (≈ 331 µM) | 75 (≈ 165 µM) | Cc1[nH]c2ccccc2c1C(c1cccc(Oc2ccccc2)c1)c1oc(CO)cc(=O)c1O (stereo not given) | 10 | 14 | 9 | 0 | 16 | 11 | 14 | 0 | 14 | 9 |
| 75 (≈ 164 µM) | 18.8 (≈ 41.1 µM) | 18.8 (≈ 41.1 µM) | 37.5 (≈ 82.2 µM) | 150 (≈ 329 µM) | 37.5 (≈ 82.2 µM) | COc1ccc(C(c2oc(CO)cc(=O)c2O)c2c[nH]c3ccc(Br)cc23)cc1 (stereo not given) | 10 | 18 | 12 | 0 | 19 | 13 | 18 | 0 | 16 | 13 |
| 75 (≈ 189 µM) | 37.5 (≈ 94.7 µM) | 18.8 (≈ 47.4 µM) | 18.8 (≈ 47.4 µM) | 150 (≈ 379 µM) | 18.8 (≈ 47.4 µM) | Cc1[nH]c2ccccc2c1C(c1ccc(Cl)cc1)c1oc(CO)cc(=O)c1O (stereo not given) | 0 | 12 | 8 | 7 | 0 | 0 | 0 | 10 | 0 | 0 |
| 6.25 (≈ 18.7 µM) | 1.56 (≈ 4.67 µM) | 3.12 (≈ 9.35 µM) | 12.5 (≈ 37.4 µM) | 1.56 (≈ 4.67 µM) | 12.5 (≈ 37.4 µM) | CC1(C)S[C@@H]2[C@H](NC(=O)Cc3ccccc3)C(=O)N2[C@H]1C(=O)O [PENICILLIN G] | – | – | – | – | – | – | – | – | – | – |
